# Calls of active or inactive are those of the source. No cut-off for these calls is given here.
# How the values were obtained:
# [1] = target: T1, Androgen receptor/Baculoviral IAP repeat-containing protein 2 (Homo sapiens, UniProt P10275+Q13490); assay: Induction of AR/cIAP1 interaction in human 22Rv1 cells assessed as ubiquitin proteasome system mediated androgen receptor protein degradation by Western blot analysis
# Target sequence in this assay (Q13490 whole entry, one chain of several): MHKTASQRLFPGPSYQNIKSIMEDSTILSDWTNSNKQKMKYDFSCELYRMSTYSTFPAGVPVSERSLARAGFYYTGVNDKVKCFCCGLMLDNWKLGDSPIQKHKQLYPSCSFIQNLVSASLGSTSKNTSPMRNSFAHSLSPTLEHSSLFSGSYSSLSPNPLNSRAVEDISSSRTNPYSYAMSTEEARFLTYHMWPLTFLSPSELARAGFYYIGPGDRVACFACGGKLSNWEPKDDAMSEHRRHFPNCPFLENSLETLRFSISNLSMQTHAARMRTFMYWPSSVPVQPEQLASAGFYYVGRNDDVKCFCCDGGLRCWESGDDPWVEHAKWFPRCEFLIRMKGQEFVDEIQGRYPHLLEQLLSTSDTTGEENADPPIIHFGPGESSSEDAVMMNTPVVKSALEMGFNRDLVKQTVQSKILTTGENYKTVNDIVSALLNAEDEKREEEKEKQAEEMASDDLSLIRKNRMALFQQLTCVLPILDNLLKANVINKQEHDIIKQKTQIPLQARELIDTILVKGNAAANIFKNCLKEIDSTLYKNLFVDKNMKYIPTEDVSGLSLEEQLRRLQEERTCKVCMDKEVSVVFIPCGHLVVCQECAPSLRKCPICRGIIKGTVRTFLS
# Androgen receptor [2] = target: T2, Androgen receptor (Homo sapiens, UniProt P10275); assay: Displacement of [17-alpha-methyl-H-3] mibolerone from wild-type androgen receptor (unknown origin) expressed in human Freestyle293F cells measured after 3 hrs; format: cell-based
# T2 sequence (P10275 whole entry): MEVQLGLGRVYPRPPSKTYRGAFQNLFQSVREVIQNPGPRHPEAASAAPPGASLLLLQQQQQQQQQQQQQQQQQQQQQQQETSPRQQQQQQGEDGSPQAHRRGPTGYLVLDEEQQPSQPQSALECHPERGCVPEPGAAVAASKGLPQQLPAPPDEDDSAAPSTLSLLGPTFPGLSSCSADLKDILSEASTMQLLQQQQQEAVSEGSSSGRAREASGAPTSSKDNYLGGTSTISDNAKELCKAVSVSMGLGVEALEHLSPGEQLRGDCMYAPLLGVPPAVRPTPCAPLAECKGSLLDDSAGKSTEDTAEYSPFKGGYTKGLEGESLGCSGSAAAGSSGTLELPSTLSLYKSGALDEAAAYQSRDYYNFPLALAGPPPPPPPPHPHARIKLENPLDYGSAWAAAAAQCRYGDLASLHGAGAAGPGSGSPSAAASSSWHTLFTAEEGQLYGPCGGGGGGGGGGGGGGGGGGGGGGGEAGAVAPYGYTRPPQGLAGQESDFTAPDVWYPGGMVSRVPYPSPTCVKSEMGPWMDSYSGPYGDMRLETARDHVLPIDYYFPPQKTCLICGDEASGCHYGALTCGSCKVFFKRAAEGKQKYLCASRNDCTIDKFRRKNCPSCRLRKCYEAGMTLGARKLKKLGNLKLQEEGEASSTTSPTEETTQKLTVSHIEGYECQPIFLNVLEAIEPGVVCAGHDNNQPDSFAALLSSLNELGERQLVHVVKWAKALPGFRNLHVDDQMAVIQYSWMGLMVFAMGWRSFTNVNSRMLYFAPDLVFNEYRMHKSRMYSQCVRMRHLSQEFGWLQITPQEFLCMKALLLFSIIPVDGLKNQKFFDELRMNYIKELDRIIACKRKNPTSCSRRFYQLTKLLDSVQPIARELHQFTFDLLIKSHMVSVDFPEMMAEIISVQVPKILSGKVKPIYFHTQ
# Method in brief: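 Wild-type AR was expressed in FreeStyle293F cells (pcDNA3.1, 48 h, 37 °C, 8% CO2). Cells were lysed in TEGM buffer (pH 7.2, molybdate, DTT) by freeze–thaw, and the supernatant from 228,000g spin was used. Lysate was incubated with 3 nM (final) [3H]mibolerone plus compound at 4 °C for 3 h. Bound and free were separated by dextran/charcoal and bound counts gave % inhibition; IC50 from three experiments.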
# [3] = target: T1, Androgen receptor/Baculoviral IAP repeat-containing protein 2; assay: (§1) Induction of AR/cIAP1 interaction in human 22Rv1 cells assessed as ubiquitin proteasome system mediated androgen receptor protein degradation at 3 uM after 6 hrs by Western blot analysis; format: cell-based
# Method in brief: (§2)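 22Rv1 cells were treated with compound, or with separate ligands (30 μM or 3 μM each), for 6 h. Lysates in SDS buffer (0.1 M Tris pH 8.0, 1% SDS) were normalized by BCA, run on SDS-PAGE and immunoblotted. AR/GAPDH ratio was normalized to vehicle as 100. DC50 is the concentration giving 50% AR reduction; means ± SD, n = 3; t-test against vehicle.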
# Target sequence in this assay (Q13490 whole entry, looked up, one chain of several): as the sequence (Q13490 whole entry, one chain of several) above
# [4] = target: T1, Androgen receptor/Baculoviral IAP repeat-containing protein 2; assay: Induction of AR/cIAP1 interaction in human 22Rv1 cells assessed as ubiquitin proteasome system mediated androgen receptor protein degradation at 1 to 3 uM after 6 hrs by Western blot analysis; format: cell-based
# Method in brief: as §2
# Target sequence in this assay (Q13490 whole entry, looked up, one chain of several): as the sequence (Q13490 whole entry, one chain of several) above
# [5] = target: T1, Androgen receptor/Baculoviral IAP repeat-containing protein 2; assay: Induction of AR/cIAP1 interaction in human 22Rv1 cells assessed as ubiquitin proteasome system mediated androgen receptor protein degradation at 30 uM in presence of methyl (2S)-2-(((2S,3R)-3-amino-2-hydroxy-4-phenylbutanoyl)amino)-4-methylpentanoate after 6 hrs by Western blot analysis; format: cell-based
# Method in brief: as §2
# Target sequence in this assay (Q13490 whole entry, looked up, one chain of several): as the sequence (Q13490 whole entry, one chain of several) above
# [6] = target: T1, Androgen receptor/Baculoviral IAP repeat-containing protein 2; assay: as §1, with “uM in presence of N-((1S)-1-Cyclohexyl-2-((2S)-2-(4-(3-methoxybenzoyl)-1,3-thiazol-2-yl)pyrrolidin-1-yl)-2-oxoethyl)-N2-methyl-L-alaninamide” for “uM”; format: cell-based
# Method in brief: as §2
# Target sequence in this assay (Q13490 whole entry, looked up, one chain of several): as the sequence (Q13490 whole entry, one chain of several) above
# [7] = target: T1, Androgen receptor/Baculoviral IAP repeat-containing protein 2; assay: Induction of AR/cIAP1 interaction in human 22Rv1 cells assessed as ubiquitin proteasome system mediated androgen receptor protein degradation after 6 hrs by Western blot analysis; format: cell-based
# Method in brief: as §2
# Target sequence in this assay (Q13490 whole entry, looked up, one chain of several): as the sequence (Q13490 whole entry, one chain of several) above
# [8] = target: T1, Androgen receptor/Baculoviral IAP repeat-containing protein 2; assay: Induction of AR/cIAP1 interaction in human 22Rv1 cells assessed as ubiquitin proteasome system mediated androgen receptor protein degradation at 3 uM in presence of 1-benzyl-4-(4-cyanophenyl)-2,5-dimethyl-1H-pyrrole-3-carbonitrile after 6 hrs by Western blot analysis; format: cell-based
# Method in brief: as §2
# Target sequence in this assay (Q13490 whole entry, looked up, one chain of several): as the sequence (Q13490 whole entry, one chain of several) above
# Androgen receptor [9] = target: T2, Androgen receptor; assay: Binding affinity to androgen receptor (unknown origin)
# Method in brief: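 Wild-type AR expressed by transfection of FreeStyle293F cells (48 h shaking at 37 °C), then lysed by freeze-thaw in TEGM buffer (pH 7.2, molybdate, DTT). Cleared lysate incubated with [3H]mibolerone (final 3 nM) plus test compound at 4 °C for 3 h. Bound and free separated by dextran/charcoal, bound counted, and % inhibition calculated. IC50 taken from three separate experiments.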
# [10] = target: T1, Androgen receptor/Baculoviral IAP repeat-containing protein 2; assay: Induction of AR/cIAP1 interaction in human 22Rv1 cells assessed as ubiquitin proteasome system mediated androgen receptor protein degradation at 30 uM after 6 hrs by Western blot analysis; format: cell-based
# Method in brief: as §2
compound,measurement,setting,value
Cc1nn(-c2ccc(C#N)c(Cl)c2)c(C)c1CCc1ccc(C(=O)NCCOCCOCCOCCNC(=O)[C@H](CC(C)C)NC(=O)[C@@H](O)[C@H](N)Cc2ccccc2)cc1,DC50,[1],20500 nM
same,IC50,Androgen receptor [2],190 nM
CN[C@@H](C)C(=O)N[C@H](C(=O)N1CCC[C@H]1c1nc(C(=O)c2cccc(OCCOCCOCCOc3ccc(Cn4c(C)c(C#N)c(-c5ccc(C#N)cc5)c4C)cc3)c2)cs1)C1CCCCC1,Activity,[3],Active
CN[C@@H](C)C(=O)N[C@H](C(=O)N1CCC[C@H]1c1nc(C(=O)c2cccc(OCCOc3ccc(OCCOc4ccc(Cn5c(C)c(C#N)c(-c6ccc(C#N)cc6)c5C)cc4)cc3)c2)cs1)C1CCCCC1,Activity,[4],inactive
CN[C@@H](C)C(=O)N[C@H](C(=O)N1CCC[C@H]1c1nc(C(=O)c2cccc(OCCOc3ccccc3OCCOc3ccc(Cn4c(C)c(C#N)c(-c5ccc(C#N)cc5)c4C)cc3)c2)cs1)C1CCCCC1,Activity,[4],inactive
Cc1c(C#N)c(-c2ccc(C#N)cc2)c(C)n1Cc1ccccc1,Activity,[5],inactive
same,Activity,[6],inactive
CN[C@@H](C)C(=O)N[C@H](C(=O)N1CCC[C@H]1c1nc(C(=O)c2cccc(OCCOCCOCCNC(=O)c3ccc(Cn4c(C)c(C#N)c(-c5ccc(C#N)cc5)c4C)cc3)c2)cs1)C1CCCCC1,MED,[7],3 µM
same,Activity,[4],Active
CN[C@@H](C)C(=O)N[C@H](C(=O)N1CCC[C@H]1c1nc(C(=O)c2cccc(OCCOCCOCCOCCCc3ccc(Cn4c(C)c(C#N)c(-c5ccc(C#N)cc5)c4C)cc3)c2)cs1)C1CCCCC1,Activity,[4],Active
CN[C@@H](C)C(=O)N[C@H](C(=O)N1CCC[C@H]1c1nc(C(=O)c2cccc(OCCOCCOCCOCCOCCOc3ccc(Cn4c(C)c(C#N)c(-c5ccc(C#N)cc5)c4C)cc3)c2)cs1)C1CCCCC1,Activity,[3],Active
Cc1nn(-c2ccc(C#N)cc2Cl)c(C)c1Cc1ccc(C(=O)NCCOCCOCCOCCNC(=O)[C@H](CC(C)C)NC(=O)[C@@H](O)[C@H](N)Cc2ccccc2)cc1,DC50,[1],> 30000 nM
same,IC50,Androgen receptor [2],> 10000 nM
CC(C)C[C@H](NC(=O)[C@@H](O)[C@H](N)Cc1ccccc1)C(=O)NCCOCCOCCOCCNC(=O)c1ccc(S(=O)(=O)CC(C)(O)C(=O)Nc2ccc(C#N)c(C(F)(F)F)c2)cc1 (some centres undefined),DC50,[1],> 30000 nM
same,IC50,Androgen receptor [2],1100 nM
CN[C@@H](C)C(=O)N[C@H](C(=O)N1CCC[C@H]1c1nc(C(=O)c2cccc(OC)c2)cs1)C1CCCCC1,Activity,[8],inactive
Cc1c(C#N)c(-c2ccc(C#N)cc2)c(C)n1Cc1ccc(C(=O)O)cc1,IC50,Androgen receptor [9],1.4 nM
CN[C@@H](C)C(=O)N[C@H](C(=O)N1CCC[C@H]1c1nc(C(=O)c2cccc(OCCOCCOCCOCCOc3cccc(Cn4c(C)c(C#N)c(-c5ccc(C#N)cc5)c4C)c3)c2)cs1)C1CCCCC1,Activity,[4],Active
Cc1c(C#N)c(-c2ccc(C#N)cc2)c(C)n1Cc1ccc(C(=O)NCCOCCOCCOCCNC(=O)[C@H](CC(C)C)NC(=O)[C@@H](O)[C@H](N)Cc2ccccc2)cc1,DC50,[1],21600 nM
same,MED,[7],30 µM
same,IC50,Androgen receptor [2],27 nM
same,Activity,[10],Active
CN[C@@H](C)C(=O)N[C@H](C(=O)N1CCC[C@H]1c1nc(C(=O)c2cccc(OCCOCCOCCOCCOc3ccccc3Cn3c(C)c(C#N)c(-c4ccc(C#N)cc4)c3C)c2)cs1)C1CCCCC1,Activity,[4],inactive
CN[C@@H](C)C(=O)N[C@H](C(=O)N1CCC[C@H]1c1nc(C(=O)c2cccc(OCCOc3cccc(OCCOc4ccc(Cn5c(C)c(C#N)c(-c6ccc(C#N)cc6)c5C)cc4)c3)c2)cs1)C1CCCCC1,Activity,[4],inactive
Cc1nn(-c2ccc(C#N)c(Cl)c2)c(C)c1CCc1ccc(C(=O)O)cc1,IC50,Androgen receptor [9],53 nM
Cc1nn(-c2ccc(C#N)c(C(F)(F)F)c2)c(C)c1Cc1ccc(C(=O)NCCOCCOCCOCCNC(=O)[C@H](CC(C)C)NC(=O)[C@@H](O)[C@H](N)Cc2ccccc2)cc1,DC50,[1],11700 nM
same,IC50,Androgen receptor [2],190 nM
CN[C@@H](C)C(=O)N[C@H](C(=O)N1CCC[C@H]1C(=O)N[C@H](C(=O)NCCOCCOCCOCCNC(=O)c1ccc(Cn2c(C)c(C#N)c(-c3ccc(C#N)cc3)c2C)cc1)C(c1ccccc1)c1ccccc1)C1CCCCC1,MED,[7],20 µM
CN[C@@H](C)C(=O)N[C@H](C(=O)N1CCC[C@H]1c1nc(C(=O)c2cccc(OCCOCCOCCOCC#Cc3ccc(Cn4c(C)c(C#N)c(-c5ccc(C#N)cc5)c4C)cc3)c2)cs1)C1CCCCC1,Activity,[4],Active

# — ChEMBL document CHEMBL4219028, “Development of Protein Degradation Inducers of Androgen Receptor by Conjugation of Androgen Receptor Ligands and Inhibitor of Apoptosis Protein Ligands” (J Med Chem, 2018)
